From ChEMBL document CHEMBL5104216, “Fragment-Sized Thiazoles in Fragment-Based Drug Discovery Campaigns: Friend or Foe?” (ACS Med Chem Lett, 2022) come the findings set out here.

Data set [1] concerns the target UDP-N-acetylglucosamine 1-carboxyvinyltransferase (Escherichia coli K-12) (UniProt P0A749). Briefly: Inhibition of recombinant Escherichia coli MurA assessed as residual activity at 500 uM using UDP-N-acetylglucosamine as substrate preincubated for 30 mins followed by substrate addition and measured by malachite green based colorimetric assay relative to control. In outline:
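E. coli MurA at 500–625 μM with 30 min preincubation before substrate addition. Malachite green colorimetric read-out. Activity threshold was <50% residual activity.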

Data set [2] has the same target. The data set can be described thus: Inhibition of recombinant Escherichia coli MurA assessed as residual activity at 500 uM using UDP-N-acetylglucosamine as substrate and measured by malachite green based colorimetric assay relative to control. In outline: (§1)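 Screened at 500–625 μM with malachite green colorimetric read-out. Activity threshold was <50% residual activity.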

Data set [3] shares this target. The data set can be described thus: Inhibition of recombinant Escherichia coli MurA assessed as residual activity at 500 uM using UDP-N-acetylglucosamine as substrate preincubated for 30 mins in presence of 1 mM DTT followed by substrate addition and measured by malachite green based colorimetric assay relative to control.
Data set [4] has as its target Replicase polyprotein 1ab (Severe acute respiratory syndrome coronavirus 2) (UniProt P0DTD1). The data set can be described thus: Inhibition of recombinant SARS-CoV-2 3CLpro expressed in Escherichia coli NiCo21(DE3) assessed as residual activity at 500 uM using DABCYL-KTSAVLQSGFRKME-EDANS as substrate preincubated for 30 mins followed by substrate addition and measured by FRET assay relative to control. In outline: (§2)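 Kinetic fluorescence read-out of cleavage of a FRET substrate carrying a DABCYL–EDANS pair. Compounds were tested at 500–625 μM, and <50% residual activity was taken as the activity threshold. To exclude false positives, absorbance at the excitation and emission wavelengths and autofluorescence of the compounds were measured.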

Data set [5] has the same target. Briefly: Inhibition of recombinant SARS-CoV-2 3CLpro expressed in Escherichia coli NiCo21(DE3) assessed as residual activity at 500 uM using DABCYL-KTSAVLQSGFRKME-EDANS as substrate preincubated for 30 mins in presence of 1mM DTT followed by substrate addition and measured by FRET assay relative to control. The method, boiled down:
as §2

The test system of data set [6] is Mycobacterium tuberculosis. Briefly: Inhibition of Mycobacterium tuberculosis MetAP1a assessed as residual activity at 625 uM using L-methionine 7-amido-4-methylcoumarin as fluorogenic substrate and measured by fluorescence based assay. In outline:
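Kinetic fluorescence assay in which the enzyme hydrolyses L-methionine 7-amido-4-methylcoumarin to fluorescent 7-amino-4-methylcoumarin. Compounds were tested at 500–625 μM, and activity was called at <50% residual activity. Spectral interference was checked by measuring absorbance at the excitation and emission wavelengths and compound autofluorescence.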

Data set [7] addresses D-alanine--D-alanine ligase B (Escherichia coli K-12) (UniProt P07862). The data set can be described thus: Inhibition of recombinant Escherichia coli DdlB assessed as residual activity at 500 uM using D-alanine as substrate incubated for 20 mins and measured by malachite green based colorimetric assay relative to control. In outline:
as §1

Data set [8] can be described thus: Redox activity of compound assessed as redox index at 100 uM measured by HRP-PR assay. The format is physicochemical. The method, boiled down:
(§3)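 H2O2 from redox cycling, with or without DTT, detected with horseradish peroxidase-phenol red (HRP-PR).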

The nature of data set [9]: Redox activity of compound assessed as redox index at 100 uM in presence of 1 mM DTT measured by HRP-PR assay. The format is physicochemical. The method, boiled down:
as §3

Data set [10] is described as follows: Redox activity of compound assessed as redox index at 100 uM measured by H2DCFDA assay. The format is physicochemical. The method, boiled down:
(§4)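 Reactive oxygen species, with or without the reducing agent TCEP, detected with the fluorescent probe H2DCFDA. Compound spectral interference (autofluorescence) checked under the assay conditions.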

Data set [11] is described as follows: Redox activity of compound assessed as redox index at 100 uM in presence of 100 uM TCEP measured by H2DCFDA assay. The format is physicochemical. In outline: as §4
Data set [12] can be described thus: Redox activity of compound assessed as redox index at 10 uM measured by resazurin assay. The format is physicochemical. The method, boiled down: (§5)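 Free radicals formed by redox cycling with DTT detected with resazurin by fluorimetric read-out. Spectral interference checked.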
For orientation: Alamar Blue is a resazurin reagent that responds to reducing activity.

Data set [13] in a line: Redox activity of compound assessed as redox index at 1 uM measured by resazurin assay. The format is physicochemical. In outline: as §5
Data set [14] can be described thus: Thiol reactivity of compound measured by TNB2- assay. In kind it is physicochemical. In outline: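 Reactivity toward the thiol surrogate TNB2– in a nonproteinaceous setting without TCEP. Reversibility tested by adding TCEP and checking that absorbance was restored.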
The nature of data set [15]: Aqueous stability of the compound at pH 7.4 measured after 60 mins by spectrophotometric analysis. The format is physicochemical. Conditions: buffer, pH 7.4, 1 h. The method, boiled down: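 Followed by spectrophotometry as changes in the compound absorption spectrum over time in 50 mM Tris-HCl pH 7.4, 0.5 mM EDTA, read after 60 min in 96-well microplate format. Compounds with low absorbance were not evaluated.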

Sequence of UDP-N-acetylglucosamine 1-carboxyvinyltransferase (Escherichia coli K-12) (P0A749 whole entry): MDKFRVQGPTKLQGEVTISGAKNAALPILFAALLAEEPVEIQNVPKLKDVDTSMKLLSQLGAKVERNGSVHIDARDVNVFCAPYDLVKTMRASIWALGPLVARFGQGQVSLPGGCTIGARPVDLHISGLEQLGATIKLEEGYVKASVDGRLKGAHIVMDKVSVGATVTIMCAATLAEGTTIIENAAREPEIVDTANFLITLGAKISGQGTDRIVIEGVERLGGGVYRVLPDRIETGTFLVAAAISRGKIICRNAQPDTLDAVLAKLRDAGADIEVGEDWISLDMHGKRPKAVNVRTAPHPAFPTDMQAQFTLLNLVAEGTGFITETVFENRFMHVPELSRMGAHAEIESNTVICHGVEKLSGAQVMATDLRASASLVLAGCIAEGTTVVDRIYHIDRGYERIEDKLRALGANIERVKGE

On to `Brc1nncs1`, for which the Activity in [1] turned out to be 143%; in data set [2], 47%; in [3], 114%; in [4], 5.1%; in [5], 78.3%; in [6] it was 106%. The Activity is 93% in data set [7] and “Active” in data set [14]. For the same molecule, the Activity_index in data set [8] is recorded as 1; in [9], 1; in data set [10], 1; in data set [11], 1.2; in data set [12], 0.9; in [13] it was 0.9.
Consider `NCCc1cn(Cc2cscn2)nn1`, for which the Activity was 0% in data set [1]; 28.1% in data set [2]; 110% in data set [3]; 87.2% in [4]; 87.4% in [5]; 94% in data set [6]. Besides, the Activity in data set [7] is 82%; in [14], “Active”. The Activity_index in [8] is reported as 0.9; in data set [9], 1; in data set [10], 1.2; in data set [11], 1.5; in [12] it was 0.9; in data set [13], 1.
For `Brc1cnc(Br)s1`, the Activity in data set [1] came out at 0%; in data set [2], 13.1%; in [3] it was 99%; in data set [4], 17.1%; in data set [5] it was 79.9%; in data set [6], 71.7%. Further, the Activity in data set [7] is 91%; in [14] it was “Active”. Also, the Activity_index came to 1 in data set [8]; 1 in data set [9]; 0.7 in data set [10]; 1 in data set [11]; 0.9 in data set [12]; 0.9 in data set [13].
As to `CC(C)(C)c1csc(N)n1`, the Activity came to 3.5% in [1]; 5.7% in [2]; 106% in [3]; 13% in [4]; 79.1% in data set [5]; 128% in data set [6]. The values for the Activity in [7] and in data set [14] were 94% and “Active”, respectively. In addition, the Activity_index in data set [8] is on record as 1; in data set [9], 1; in data set [10] it was 1.1; in data set [11], 0.5; in data set [12], 0.9; in data set [13] it was 1.1.
Take `CNc1nnc(C(F)(F)F)s1`: the Activity in data set [1] amounted to 113%; in data set [2], 99.5%; in data set [3] it was 102%; in data set [4], 147%; in data set [5], 82.3%; in data set [6], 101%. Further, the Activity in data set [7] was found to be 98%. Further, the Stability result in data set [15] is recorded as “Stable”. Further, the Activity_index in data set [8] came out at 1; in data set [9], 1; in data set [10] it was 1.2; in data set [11] it was 1.1; in data set [12], 1; in data set [13], 1.
Turning to `Nc1ccc(S(=O)(=O)Nc2nccs2)cc1` [SULFATHIAZOLE], the Activity came out at 82.3% in [1]; 96.5% in [2]; 100% in data set [3]; 71.7% in data set [4]; 74.2% in data set [5]; 94% in data set [6]. In data set [7], the Activity is 94%. Besides, the Stability result in [15] was “Stable”. The Activity_index in data set [8] amounted to 1; in data set [9] it was 1; in data set [10] it was 1.2; in data set [11], 1.1; in data set [12] it was 1; in [13], 0.9.
As to `O=C(O)c1csc(-c2ccncc2)n1`, the Activity in data set [1] worked out at 90.4%; in data set [2], 103%; in data set [3] it was 106%; in data set [4], 98%; in [5], 94.4%; in data set [6] it was 93.4%. Further, the Activity in data set [7] came to 96%. Further, the Stability result in data set [15] is “Stable”. The Activity_index in data set [8] worked out at 1; in data set [9], 1; in data set [10], 1; in data set [11], 1.1; in data set [12], 1; in data set [13], 1.
Take `Cc1nc(C(=O)O)cs1`: the Activity in data set [1] amounted to 1.6%; in data set [2] it was 7.2%; in data set [3], 105%; in [4], 3.4%; in data set [5] it was 78.7%; in [6] it was 73.9%. In addition, the Activity in data set [7] came out at 92%. Besides, in data set [15], the Stability result is recorded as “Stable”. The Activity_index in data set [8] was 1; in data set [9], 1; in [10], 0.9; in [11], 1.6; in data set [12], 1; in data set [13], 0.9.
Take `CCOC(=O)c1cnc(Br)s1`: the Activity in data set [1] came to 14.9%; in data set [2], 60.1%; in [3], 103%; in [4], 10.2%; in data set [5] it was 66.4%; in data set [6] it was 92.3%. The Activity in data set [7] is 90%. The Stability entry in data set [15] is “Stable”. Also, the Activity_index worked out at 1 in data set [8]; 1 in [9]; 0.9 in data set [10]; 1.1 in [11]; 1 in data set [12]; 0.9 in [13].
Regarding `Nc1nc(CC(=O)O)cs1`, the Activity worked out at 79.4% in data set [1]; 90.8% in data set [2]; 99.2% in data set [3]; 105% in data set [4]; 84.2% in [5]; 125% in [6]. For the same molecule, the Activity in data set [7] turned out to be 96%. Besides, in [15], the Stability entry is given as “Stable”. The Activity_index is given as 1.1 in [8]; 1 in data set [9]; 1.1 in [10]; 0.9 in data set [11]; 1 in data set [12]; 0.9 in [13].
In the case of `Cc1cnc(Br)s1`, the Activity in [1] was found to be 8.2%; in [2] it was 45.2%; in data set [3] it was 105%; in data set [4], 19.8%; in data set [5] it was 79.1%; in data set [6] it was 116%. In addition, the Activity was 77% in [7] and “Active” in data set [14]. Moreover, the Activity_index is 1 in data set [8]; 1 in data set [9]; 0.9 in data set [10]; 0.9 in [11]; 1 in [12]; 0.9 in data set [13].
Turning to `Nc1nc(C(=O)O)cs1`, the Activity in data set [1] amounted to 0%; in data set [2], 1.6%; in data set [3], 107%; in data set [4], 14.2%; in [5], 84.9%; in [6], 155%. The Activity in data set [7] is 96%; in data set [14], “Active”. Also, the Activity_index in [8] was 1; in data set [9], 1; in data set [10], 2.1; in data set [11], 1.6; in [12], 1.1; in [13] it was 1.
